The source made the active and inactive calls. The rule behind the calls is not given here.
Legend:
[1] = Intrinsic clearance per mg of protein in rat liver microsomes at 3 uM; format: ADME, Microsome
Summary of the method: (§1)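 Rat or human liver microsomes (0.5 mg/mL final) in 0.1 M phosphate pH 7.4 with 3 µM compound (1% DMSO), preincubated at 37 °C, started with 1 mM NADPH. Quenched with cold acetonitrile at 0, 15, 30, 45 min; LC/MS-MS of compound disappearance gives intrinsic clearance.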

[2] = Intrinsic clearance per mg of protein in human liver microsomes at 3 uM; format: ADME, Microsome; summary of the method: as §1
[3] = biological target: T1, Prostaglandin D2 receptor 2 (Homo sapiens, UniProt Q9Y5Y4); test: Displacement of [3H]PGD2 from human CRTH2 receptor expressed in CHO cells; format: cell-based
T1 sequence (Q9Y5Y4 whole entry): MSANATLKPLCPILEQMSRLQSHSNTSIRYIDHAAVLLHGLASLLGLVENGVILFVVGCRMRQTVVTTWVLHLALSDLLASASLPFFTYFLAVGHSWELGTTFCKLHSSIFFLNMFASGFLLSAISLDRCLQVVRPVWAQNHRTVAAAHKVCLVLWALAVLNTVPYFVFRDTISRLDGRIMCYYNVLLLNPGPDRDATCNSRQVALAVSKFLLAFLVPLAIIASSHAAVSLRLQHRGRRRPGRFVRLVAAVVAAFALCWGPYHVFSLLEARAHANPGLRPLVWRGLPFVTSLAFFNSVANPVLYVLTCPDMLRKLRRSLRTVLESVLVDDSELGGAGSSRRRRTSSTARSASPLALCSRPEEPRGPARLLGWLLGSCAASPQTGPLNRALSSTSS
Summary of the method: (§2)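 Scintillation proximity competition assay: 2–5 µg human or mouse CRTH2 membranes (nitrogen-cavitation, differential centrifugation) with WGA-SPA beads and 1.5 nM [3H]PGD2 in 10 mM HEPES/KOH pH 7.4, 10 mM MnCl2, protease inhibitors, 1% Me2SO, 90 min shaking at room temperature. Nonspecific binding with 1 µM PGD2. Ki by Cheng–Prusoff, mean of ≥3 independent experiments.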

[4] = Inhibition of prostanoid FP receptor
[5] = biological target: Prostaglandin E2 receptor EP2 subtype (Homo sapiens, UniProt P43116); test: Inhibition of prostanoid EP2 receptor
Sequence of Prostaglandin E2 receptor EP2 subtype (P43116 whole entry): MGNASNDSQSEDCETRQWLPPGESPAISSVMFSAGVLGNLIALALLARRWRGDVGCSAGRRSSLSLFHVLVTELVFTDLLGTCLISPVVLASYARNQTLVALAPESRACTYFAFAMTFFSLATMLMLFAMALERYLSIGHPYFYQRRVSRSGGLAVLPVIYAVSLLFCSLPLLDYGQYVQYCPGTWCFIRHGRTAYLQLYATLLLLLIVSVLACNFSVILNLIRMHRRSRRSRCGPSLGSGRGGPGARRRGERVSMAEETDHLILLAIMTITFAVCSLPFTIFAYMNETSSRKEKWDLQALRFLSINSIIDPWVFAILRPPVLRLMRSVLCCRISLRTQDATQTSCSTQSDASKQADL

[6] = biological target: T2, Prostaglandin D2 receptor (Homo sapiens, UniProt Q13258); test: Inhibition of prostaglandin D2 receptor
T2 sequence (Q13258 whole entry): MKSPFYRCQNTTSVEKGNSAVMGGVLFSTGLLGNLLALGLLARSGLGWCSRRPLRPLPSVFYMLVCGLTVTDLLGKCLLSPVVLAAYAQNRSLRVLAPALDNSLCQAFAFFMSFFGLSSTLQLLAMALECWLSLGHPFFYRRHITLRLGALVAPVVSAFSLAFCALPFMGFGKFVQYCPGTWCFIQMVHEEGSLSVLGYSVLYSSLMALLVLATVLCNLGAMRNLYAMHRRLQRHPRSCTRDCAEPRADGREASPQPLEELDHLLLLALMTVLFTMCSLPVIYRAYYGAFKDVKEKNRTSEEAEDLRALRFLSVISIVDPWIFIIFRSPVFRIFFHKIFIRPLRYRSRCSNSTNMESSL

[7] = Lipophilicity, log D of the compound; format: physicochemical; settings: octanol/water
[8] = biological target: T3, Prostaglandin D2 receptor 2 (Mus musculus, UniProt Q9Z2J6); test: Displacement of [3H]PGD2 from mouse CRTH2 receptor expressed in HEK293 cells; format: cell-based; summary of the method: as §2
T3 sequence (Q9Z2J6 whole entry): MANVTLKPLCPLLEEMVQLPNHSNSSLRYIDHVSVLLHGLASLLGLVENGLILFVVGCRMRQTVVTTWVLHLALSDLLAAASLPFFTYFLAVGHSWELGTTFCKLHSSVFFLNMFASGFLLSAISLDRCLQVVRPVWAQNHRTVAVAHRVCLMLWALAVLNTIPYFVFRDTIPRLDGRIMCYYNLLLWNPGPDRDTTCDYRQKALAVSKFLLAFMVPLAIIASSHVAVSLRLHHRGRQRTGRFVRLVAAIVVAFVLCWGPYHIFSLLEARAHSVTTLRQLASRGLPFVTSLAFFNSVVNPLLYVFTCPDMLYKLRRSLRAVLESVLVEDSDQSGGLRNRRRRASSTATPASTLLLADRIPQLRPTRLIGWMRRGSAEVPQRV

[9] = Inhibition of prostanoid EP4 receptor
[10] = biological target: T1, Prostaglandin D2 receptor 2; test: Antagonist activity at human CRTH2 receptor expressed in CHO cell membrane by [35S]GTP-gamma-S binding assay; format: functional, cell membranes
Summary of the method: (§3)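 [35S]GTPγS binding at 30 °C on 10 µg human CRTH2 membranes in 20 mM HEPES/KOH pH 7.4, 10 mM MgCl2, 10 µg/mL saponin, 3 µM GDP, 150 mM NaCl, 2% Me2SO. PGD2 preincubation 10 min (antagonist mode: 80 nM PGD2), then 0.15 nM [35S]GTPγS for 30 min. Nonspecific binding with 10 µM GTPγS; stopped by centrifugation, scintillation counting.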

[11] = Inhibition of prostanoid EP3 receptor
[12] = Tmax in Beagle dog at 1 mg/kg, iv; format: ADME, organism-based, Canis lupus familiaris; parameters: dose 1 mg/kg, route intravenous; settings: in vivo
Summary of the method: (§4)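 Three male beagle dogs, crossover design; 1 mg/kg given as a solution, iv bolus and oral gavage. Serial blood sampled up to 48 h post dose. Individual plasma samples analysed by LC-MS/MS; PK parameters derived by non-compartmental analysis.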

[13] = Apparent permeability across human Caco-2 cell membrane at 10 uM; format: ADME, cell-based
Summary of the method: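 Caco-2 monolayers grown 21 days on Transwell filters; TEER above 800 ohm·cm² required. 10 µM test compound in HBSS added apically (A to B) or basolaterally (B to A), 2 h at 37 °C. Both compartments sampled, analysed by LC/MS-MS.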

[14] = Cmax in rat at 1 mg/kg, iv; format: ADME, organism-based; parameters: dose 1 mg/kg, route intravenous; settings: in vivo
Summary of the method: (§5)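 Male Sprague–Dawley or Janvier rats, three per route, dosed by oral gavage or iv bolus. Serial blood drawn through an indwelling carotid catheter up to 24 h post dose. Plasma pooled by time point, analysed by LC-MS/MS; non-compartmental analysis.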

[15] = Cmax in Beagle dog at 1 mg/kg, po; settings: in vivo
[16] = Volume of distribution at steady state in Beagle dog at 1 mg/kg, iv; format: ADME, organism-based, Canis lupus familiaris; parameters: dose 1 mg/kg, route intravenous; settings: in vivo, read-out: Vdss; summary of the method: as §4
[17] = AUC (0 to last t) in rat at 1 mg/kg, iv; format: ADME, organism-based; parameters: time 0 - last, dose 1 mg/kg, route intravenous; settings: plasma; summary of the method: as §5
[18] = Half life in rat at 1 mg/kg, iv; format: ADME, organism-based; parameters: dose 1 mg/kg, route intravenous; settings: in vivo; summary of the method: as §5
[19] = Tmax in rat at 5 mg/kg, po; format: ADME, organism-based; parameters: dose 5 mg/kg, route oral; settings: in vivo; summary of the method: as §5
[20] = Cmax in rat at 5 mg/kg, po; format: ADME, organism-based; parameters: dose 5 mg/kg, route oral; settings: in vivo; summary of the method: as §5
[21] = Clearance in Beagle dog at 1 mg/kg, iv; format: ADME, organism-based, Canis lupus familiaris; parameters: dose 1 mg/kg, route intravenous; settings: in vivo; summary of the method: as §4
[22] = Half life in rat at 5 mg/kg, po; format: ADME, organism-based; parameters: dose 5 mg/kg, route oral; settings: in vivo; summary of the method: as §5
[23] = Half life in Beagle dog at 1 mg/kg, iv; format: ADME, organism-based, Canis lupus familiaris; parameters: dose 1 mg/kg, route intravenous; settings: in vivo; summary of the method: as §4
[24] = Volume of distribution at steady state in rat at 1 mg/kg, iv; format: ADME, organism-based; parameters: dose 1 mg/kg, route intravenous; settings: in vivo, read-out: Vdss; summary of the method: as §5
[25] = AUC (0 to last t) in Beagle dog at 1 mg/kg, iv; format: ADME, organism-based, Canis lupus familiaris; parameters: time 0 - last, dose 1 mg/kg, route intravenous; settings: plasma; summary of the method: as §4
[26] = Clearance in rat at 1 mg/kg, iv; format: ADME, organism-based; parameters: dose 1 mg/kg, route intravenous; settings: in vivo; summary of the method: as §5
[27] = Half life in Beagle dog at 1 mg/kg, po; settings: in vivo
[28] = AUC (0 to last t) in rat at 5 mg/kg, po; format: ADME, organism-based; parameters: time 0 - last, dose 5 mg/kg, route oral; settings: plasma; summary of the method: as §5
[29] = Cmax in Beagle dog at 1 mg/kg, iv; format: ADME, organism-based, Canis lupus familiaris; parameters: dose 1 mg/kg, route intravenous; settings: in vivo; summary of the method: as §4
[30] = Tmax in rat at 1 mg/kg, iv; format: ADME, organism-based; parameters: dose 1 mg/kg, route intravenous; settings: in vivo; summary of the method: as §5
[31] = Tmax in Beagle dog at 1 mg/kg, po; settings: in vivo
[32] = Oral bioavailability in rat at 5 mg/kg; format: ADME, organism-based; settings: in vivo; summary of the method: as §5
[33] = Oral bioavailability in Beagle dog at 1 mg/kg; format: ADME, organism-based, Canis lupus familiaris; settings: in vivo; summary of the method: as §4
[34] = AUC (0 to last t) in Beagle dog at 1 mg/kg, po; format: ADME, organism-based, Canis lupus familiaris; parameters: time 0 - last, dose 1 mg/kg, route oral; settings: plasma; summary of the method: as §4
[35] = biological target: T4, Prostaglandin D2 receptor 2 (Homo sapiens) (UniProt Q9Y5Y4); test: Inverse agonistic activity at human CRTH2 receptor expressed in CHO cell membrane by [35S]GTP-gamma-S binding assay; format: functional, cell membranes; summary of the method: as §3
T4 sequence (whole entry): T1 sequence (Q9Y5Y4 whole entry)

`O=C(O)CN1C(=O)[C@@]2(CC(=O)N(Cc3cccc(Cl)c3)C2=O)c2cc(Cl)ccc21` gave a microsomal CLint at 3 µM [1] of 8 µL/min/mg, a microsomal CLint at 3 µM [2] of 3 µL/min/mg and a Ki [3] of 0.023 µM. It also gave an IC50 [4] of over 30 µM, an IC50 [5] of over 30 µM and an IC50 [6] of over 30 µM. The logD [7] was -0.4, the Ki [8] was 0.033 µM and the IC50 [9] was over 30 µM. For the same molecule, the IC50 [10] was 0.107 µM and the IC50 [11] was over 30 µM.
For `O=C(O)CN1C(=O)[C@@]2(CC(=O)N(Cc3ccccc3F)C2=O)c2cc(Cl)ccc21`, the microsomal CLint at 3 µM [1] was 23 µL/min/mg, the microsomal CLint at 3 µM [2] was 15 µL/min/mg and the Tmax [12] was 0 h. For the same molecule, the Ki [3] was 0.023 µM, the Papp at 10 µM [13] was 2.4 ×10⁻⁶ cm/s and the IC50 [4] was over 30 µM. The Cmax [14] was 1990 ng/mL, the Cmax [15] was 503 ng/mL and the Vd [16] was 2 L/kg. The IC50 [5] was over 30 µM, the IC50 [6] was over 30 µM and the logD [7] was -1. It also gave an AUC(0-t) [17] of 1250 ng·h/mL, a half-life [18] of 1 h and a Tmax [19] of 0.5 h. The Cmax [20] was 297 ng/mL, the clearance [21] was 8.33 mL/min/kg and the half-life [22] was 4.2 h. It also gave a half-life [23] of 7 h, a Vd [24] of 0.9 L/kg and a Ki [8] of 0.022 µM. It also gave an IC50 [9] of over 30 µM, an AUC(0-t) [25] of 2020 ng·h/mL and a clearance [26] of 13.3 mL/min/kg. It also gave a half-life [27] of 3 h, an AUC(0-t) [28] of 2480 ng·h/mL and a Cmax [29] of 2570 ng/mL. The Tmax [30] was 0 h, the Tmax [31] was 2 h and the bioavailability [32] was 40%. For the same molecule, the IC50 [11] was over 30 µM, the bioavailability [33] was 120% and the AUC(0-t) [34] was 2350 ng·h/mL.
With `O=C1CC2(C(=O)N1Cc1ccccc1)C(=O)N(Cc1nnn[nH]1)c1ccc(Cl)cc12` (stereo unspecified) the Activity [35] was “Active” and the Ki [3] was 1.54 µM.

Source: ChEMBL document CHEMBL1145542, “Discovery of a new class of potent, selective, and orally bioavailable CRTH2 (DP2) receptor antagonists for the treatment of allergic inflammatory diseases” (J Med Chem, 2008)
